Consider eleven compounds from ChEMBL document CHEMBL1955854, “New retinoid derivatives as back-ups of Adarotene” (Bioorg Med Chem, 2012).

Broadly, the IC50 is the concentration that inhibits the measured activity by half.

Data set [1] is described as follows: Chemical stability in aqueous buffer containing 5% DMSO and 5% tween 80 at pH 6.8 assessed as compound recovery in anoxic conditions after 24 hrs by UPLC analysis. It is filed as physicochemical. As to conditions: read-out: Stability. An outline of the steps: (§1)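 Stability at 37 °C in aqueous buffer with 5% DMSO and 5% Tween 80 at pH 1.2, 6.8 or 7.4; percent recovery by HPLC/UPLC on BEH C18 column, water+0.1% TFA/acetonitrile gradient from 40% to 95% acetonitrile over 8 min, room temperature.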

Data set [2] in a line: Chemical stability in aqueous buffer containing 5% DMSO and 5% tween 80 at pH 1.2 assessed as compound recovery in anoxic conditions after 3 hrs by UPLC analysis. The format is physicochemical. As to conditions: read-out: Stability. Put shortly:
as §1

The nature of data set [3]: Chemical stability in aqueous buffer containing 5% DMSO and 5% tween 80 at pH 7.4 assessed as compound recovery in anoxic conditions after 24 hrs by UPLC analysis. It is filed as physicochemical. Particulars: read-out: Stability. An outline of the steps: as §1
Data set [4] is described as follows: Solubility in water. It is filed as physicochemical. Particulars: buffer.
In the next data set the test system is NCI-H460. The data set can be described thus: Antiproliferative activity against human NCI-H460 cells incubated for 24 hrs drug exposure measured after 48 hrs of recovery by sulforhodamine B assay. The format is functional, cell-based. In general terms: Sulforhodamine B stains cellular protein and so reports cell mass.
Data set [5] is described as follows: Chemical stability in aqueous buffer containing 5% DMSO and 5% tween 80 at pH 1.2 assessed as compound recovery in anoxic conditions after 12 hrs by UPLC analysis. It is filed as physicochemical. Particulars: pH 1.2, 12 h. Put shortly:
as §1

Take `O=C(O)/C=C/c1ccc(-c2ccc(OCCN3CCOCC3)c(C34CC5CC(CC(C5)C3)C4)c2)cc1`: the remaining at 24 h in data set [1] and in data set [3] was more than 99% throughout. Also, in data set [2], the remaining at 3 h was more than 99%. In addition, the solubility result in data set [4] was “Insoluble”. Besides, the IC50 in the data set with NCI-H460 is more than 10 µM. For the same compound, in data set [5], the Stability entry is reported as “Stable”.
Turning to `N#CCOc1ccc(-c2ccc(/C=C/C(=O)O)cc2)cc1C12CC3CC(CC(C3)C1)C2`, the remaining at 24 h in data set [1] and in data set [3] was more than 99% throughout. The remaining at 3 h in data set [2] was more than 99%. In addition, in data set [4], the solubility result was “Insoluble”. In addition, in the data set on NCI-H460, it took 0.85 µM to reach half-maximal inhibition (IC50). Further, the Stability result in data set [5] is recorded as “Stable”.
As for `COCCOCOc1ccc(-c2ccc(/C=C/C(=O)O)cc2)cc1C12CC3CC(CC(C3)C1)C2`, the solubility entry in data set [4] was “Insoluble”. The compound further showed an IC50 in the data set on NCI-H460 of 4.2 µM. Also, the Stability result in data set [5] was “Stable”.
Regarding `O=C(O)/C=C/c1ccc(-c2ccc(OCN3C(=O)c4ccccc4C3=O)c(C34CC5CC(CC(C5)C3)C4)c2)cc1`, the remaining at 24 h in data set [1] and in data set [3] was more than 99% in each case. The remaining at 3 h in data set [2] is more than 99%. Besides, the solubility result in data set [4] is given as “Insoluble”. The compound also came in with an IC50 with NCI-H460 of 8.4 µM. Further, the Stability entry in data set [5] is “Stable”.
On to `CCCOC(=O)OCOc1ccc(-c2ccc(/C=C/C(=O)O)cc2)cc1C12CC3CC(CC(C3)C1)C2`, for which the remaining at 24 h in data set [1] and in data set [3] was more than 99% throughout. Also, in data set [2], the remaining at 3 h is more than 99%. Also, the solubility result in data set [4] is recorded as “Insoluble”. In addition, half-maximal inhibition in the data set with NCI-H460 (IC50) required 0.32 µM. In addition, the Stability entry in data set [5] is on record as “Stable”.
Consider `CCCCCCCCCCC(=O)Oc1ccc(-c2ccc(/C=C/C(=O)O)cc2)cc1C12CC3CC(CC(C3)C1)C2`, for which the remaining at 24 h in data set [1] and in data set [3] was more than 99% each time. Also, the remaining at 3 h in data set [2] was more than 99%. For the same compound, the solubility entry in data set [4] is listed as “Insoluble”. Besides, the IC50 in the data set with NCI-H460 was 1.54 µM. The Stability result in data set [5] is on record as “Stable”.
On to `CCCCC/C=C/C/C=C/CCCCCCCC(=O)Oc1ccc(-c2ccc(/C=C/C(=O)O)cc2)cc1C12CC3CC(CC(C3)C1)C2`, for which, in data set [4], the solubility result is reported as “Insoluble”. In the data set on NCI-H460, the concentration for half-maximal inhibition (IC50) was 7.8 µM. Besides, the Stability result in data set [5] was “Stable”.
For `CC(C)NC(=O)Oc1ccc(-c2ccc(/C=C/C(=O)O)cc2)cc1C12CC3CC(CC(C3)C1)C2`, the remaining at 24 h in data set [1] and in data set [3] was more than 99% each time. The remaining at 3 h in data set [2] was more than 99%. Also, in data set [4], the solubility result is given as “Insoluble”. The IC50 with NCI-H460 stood at 5 µM. In addition, the Stability entry in data set [5] is “Stable”.
Consider `O=C(O)/C=C/c1ccc(-c2ccc(OC(=O)NC3CCN(C(=O)OCc4ccccc4)CC3)c(C34CC5CC(CC(C5)C3)C4)c2)cc1`, for which the remaining at 24 h in data set [1] and in data set [3] was more than 99% in each case. Besides, the remaining at 3 h in data set [2] was more than 99%. Also, the solubility result in data set [4] is reported as “Insoluble”. This compound showed an IC50 in the data set on NCI-H460 of 5 µM. For the same compound, the Stability entry in data set [5] was “Stable”.
As to `O=C(O)/C=C/c1ccc(-c2ccc(OC(=O)NCC(=O)O)c(C34CC5CC(CC(C5)C3)C4)c2)cc1`, the remaining at 24 h in data set [1] and in data set [3] was more than 99% each time. In addition, the remaining at 3 h in data set [2] is more than 99%. For the same compound, the solubility entry in data set [4] is “Insoluble”. The compound also had an IC50 in the data set on NCI-H460 of 3 µM. In addition, in data set [5], the Stability entry is recorded as “Stable”.
With `CCCCCCCCCCCNC(=O)Oc1ccc(-c2ccc(/C=C/C(=O)O)cc2)cc1C12CC3CC(CC(C3)C1)C2`, the remaining at 24 h in data set [1] and in data set [3] was more than 99% throughout. Moreover, the remaining at 3 h in data set [2] is more than 99%. For the same compound, the solubility entry in data set [4] is given as “Insoluble”. The IC50 in the data set with NCI-H460 was 1.39 µM. Moreover, the Stability entry in data set [5] is “Stable”.
